# Assay results from ChEMBL document CHEMBL2321794, “Evaluation of difluoromethyl ketones as agonists of the γ-aminobutyric acid type B (GABAB) receptor” (J Med Chem, 2013).
# Active and inactive are the calls of the source. The rule behind the calls is not given here.
# Key:
# [1] = target: GABA-A receptor; alpha-1/beta-2/gamma-2 (Rattus norvegicus, UniProt P18508+P62813+P63138); assay: Agonist activity at rat GABA-A alpha1beta2gamma2 receptor expressed in human TSA201 cells by whole cell voltage-clamp method; format: cell-based
# Method in brief: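 Whole-cell voltage clamp at rt, holding potential −60 mV, in tsA201 cells transiently transfected (calcium phosphate) with rat α1, β2, γ2s subunits plus GFP (1:1:5:1); recorded the day after replating. Compounds applied at 100 μM via gap-free protocol; currents compared with response to 100 μM GABA. Intracellular NMDG-Cl/CsCl pH 7.2; extracellular NaCl/HEPES pH 7.4; 1 kHz filtering and sampling.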
# HEK293 = assay: Cytotoxicity against HEK293 cells expressing human GABA-B B1/B2 receptor gene after 3 hrs by MTS assay; format: cell-based; conditions: hek293, 3 h
# Method in brief: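 MTS viability in HEK293 cells stably expressing human GABA-B1/B2 with Cre-luc reporter: about 65000 cells/well plated overnight, treated 3 h at 37 °C, 5% CO2 in Optimem, in triplicate. CellTiter Aqueous One reagent then added for 1.5 h; absorbance read at 490 nm.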
# [2] = target: T1, GABA-A receptor; alpha-1/beta-2/gamma-2 (Rattus norvegicus) (UniProt P18508+P62813+P63138); assay: Agonist activity at rat GABA-Aalpha1beta2gamma2 activity expressed in human TSA201 cells assessed as potentiation of 100 uM GABA-induced current amplitude at 100 uM by whole cell voltage-clamp method; format: cell-based
# Method in brief: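 Same whole-cell clamp setup (rat α1β2γ2s in tsA201, −60 mV, rt): 100 μM GABA, near-saturating, co-applied with 100 μM compound versus GABA alone; normalized current amplitude, mean ± SE, N = 5.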
# [3] = target: T1, GABA-A receptor; alpha-1/beta-2/gamma-2 (Rattus norvegicus); assay: Agonist activity at rat GABA-Aalpha1beta2gamma2 activity expressed in human TSA201 cells assessed as potentiation of 1 uM GABA-induced current amplitude at 100 uM by whole cell voltage-clamp method; format: cell-based
# Method in brief: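 Modulation test on tsA201 cells expressing rat α1β2γ2s GABA-A receptor under whole-cell voltage clamp at −60 mV, rt: 1 μM GABA applied alone or simultaneously with 100 μM compound; current amplitude normalized, mean ± SE, N = 5 cells.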
# Mus musculus [4] = assay: Anxiolytic activity in high alcohol preferring-2 mouse assessed as reduction of startle response under light and noise condition at 36 mg/kg, ip treated 25 mins prior to test; format: functional, organism-based; parameters: dose 36 mg/kg
# Method in brief: (§1)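 HAP2 mice, experimentally naive (16 male, 16 female, 316–332 days old), given compound ip at 10 mL/kg in 10% DMSO/45% (w/v) 2-hydroxypropyl-β-cyclodextrin in water, 25 min before test. Conditioning: 40 trials of 30 s light paired with 0.5 s, 0.8 mA foot shock; test 24 h later. Startle force in grams on noise-alone and light + noise trials, 70–71 dB background; sexes pooled.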
# Mus musculus [5] = assay: Anxiolytic activity in high alcohol preferring-2 mouse assessed as reduction of startle response under noise alone condition at 36 mg/kg, ip treated 25 mins prior to test; format: functional, organism-based; parameters: dose 36 mg/kg; method in brief: as §1
# GABA-B receptor = GABA-B receptor (Homo sapiens, UniProt O75899+Q9UBS5); assay: Agonist activity at human GABA-B B1/B2 receptor expressed in HEK293 cells assessed as inhibition of forskolin-stimulated cAMP accumulation after 3 hrs by luciferase reporter gene assay; format: functional, cell-based
# Mus musculus [6] = assay: Anxiolytic activity in high alcohol preferring-2 mouse assessed as reduction of startle response under light and noise condition at 12.5 mg/kg, ip treated 25 mins prior to test; format: functional, organism-based; parameters: dose 12.5 mg/kg
# Method in brief: (§2)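 Experimentally naive HAP2 mice (16 male, 16 female, 316–332 days old). Given ip at 10 mL/kg in 10% DMSO/45% (w/v) 2-hydroxypropyl-β-cyclodextrin in distilled water, 25 min before the test. Conditioning 24 h prior: 40 trials of 30 s, 7 W light paired with 0.5 s, 0.8 mA foot shock at 2 min intervals. Startle force in grams excluding body weight, 70–71 dB background, sexes pooled.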
# Mus musculus [7] = assay: Anxiolytic activity in high alcohol preferring-2 mouse assessed as reduction of startle response under noise alone condition at 12.5 mg/kg, ip treated 25 mins prior to test; format: functional, organism-based; parameters: dose 12.5 mg/kg; method in brief: as §2
# Mus musculus [8] = assay: Anxiolytic activity in high alcohol preferring-2 mouse assessed as reduction of startle response under noise alone condition at 7.5 mg/kg, ip treated 25 mins prior to test; format: functional; conditions: route intraperitoneal
# Method in brief: (§3)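 Male and female HAP2 mice (7 of each, 133–142 days old) with prior startle testing, prepulse testing and vehicle or drug injections, followed by a 15-day washout and counterbalancing. Dosed ip (10 mL/kg, distilled water vehicle) 25 min before the test session. Light (30 s, 7 W) was paired with foot shock (0.5 s, 0.8 mA; 40 trials) 24 h earlier. Startle force in grams, sexes pooled, mean ± SEM.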
# Mus musculus [9] = assay: Anxiolytic activity in high alcohol preferring-2 mouse assessed as reduction of startle response under light and noise condition at 7.5 mg/kg, ip treated 25 mins prior to test; format: functional; conditions: route intraperitoneal; method in brief: as §3
# Chain of GABA-A receptor; alpha-1/beta-2/gamma-2 (P18508 whole entry): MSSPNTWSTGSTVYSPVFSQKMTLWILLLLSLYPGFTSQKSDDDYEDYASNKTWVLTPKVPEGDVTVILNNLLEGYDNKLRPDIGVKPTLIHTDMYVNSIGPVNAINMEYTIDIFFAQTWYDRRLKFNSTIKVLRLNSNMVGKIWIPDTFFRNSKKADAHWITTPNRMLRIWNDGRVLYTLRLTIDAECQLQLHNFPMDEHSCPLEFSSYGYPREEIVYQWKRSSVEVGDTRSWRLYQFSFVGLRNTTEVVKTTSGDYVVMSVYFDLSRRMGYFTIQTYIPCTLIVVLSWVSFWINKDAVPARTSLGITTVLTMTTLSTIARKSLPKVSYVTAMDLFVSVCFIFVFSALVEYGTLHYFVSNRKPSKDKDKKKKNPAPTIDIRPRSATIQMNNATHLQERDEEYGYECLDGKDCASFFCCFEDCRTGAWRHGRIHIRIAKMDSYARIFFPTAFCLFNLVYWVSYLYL
# Chain of GABA-A receptor; alpha-1/beta-2/gamma-2 (P62813 whole entry): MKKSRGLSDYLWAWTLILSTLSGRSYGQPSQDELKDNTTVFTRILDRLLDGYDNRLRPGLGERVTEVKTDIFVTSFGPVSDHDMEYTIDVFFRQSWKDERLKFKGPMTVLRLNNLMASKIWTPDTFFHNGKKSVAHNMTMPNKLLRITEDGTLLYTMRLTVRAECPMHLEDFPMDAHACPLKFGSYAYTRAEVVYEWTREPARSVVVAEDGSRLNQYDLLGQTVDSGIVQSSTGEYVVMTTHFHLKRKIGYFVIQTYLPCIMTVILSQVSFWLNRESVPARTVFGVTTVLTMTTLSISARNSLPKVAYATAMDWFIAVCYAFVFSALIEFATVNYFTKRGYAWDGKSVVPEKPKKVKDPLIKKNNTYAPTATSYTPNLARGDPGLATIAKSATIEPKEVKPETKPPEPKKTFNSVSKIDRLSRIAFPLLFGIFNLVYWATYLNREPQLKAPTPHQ
# Chain of GABA-A receptor; alpha-1/beta-2/gamma-2 (P63138 whole entry): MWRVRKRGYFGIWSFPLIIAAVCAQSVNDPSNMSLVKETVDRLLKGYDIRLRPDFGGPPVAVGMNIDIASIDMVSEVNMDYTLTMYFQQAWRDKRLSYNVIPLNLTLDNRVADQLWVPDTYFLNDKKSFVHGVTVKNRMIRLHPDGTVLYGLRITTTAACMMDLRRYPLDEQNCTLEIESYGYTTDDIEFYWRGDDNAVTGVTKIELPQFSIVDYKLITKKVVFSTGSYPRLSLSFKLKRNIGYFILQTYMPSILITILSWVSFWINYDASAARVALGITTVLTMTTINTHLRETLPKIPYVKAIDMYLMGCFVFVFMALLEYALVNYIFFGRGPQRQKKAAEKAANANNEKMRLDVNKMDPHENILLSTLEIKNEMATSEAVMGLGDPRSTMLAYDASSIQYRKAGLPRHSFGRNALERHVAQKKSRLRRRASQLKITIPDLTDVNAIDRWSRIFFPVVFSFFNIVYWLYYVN
# Chain of GABA-B receptor (Q9UBS5 whole entry): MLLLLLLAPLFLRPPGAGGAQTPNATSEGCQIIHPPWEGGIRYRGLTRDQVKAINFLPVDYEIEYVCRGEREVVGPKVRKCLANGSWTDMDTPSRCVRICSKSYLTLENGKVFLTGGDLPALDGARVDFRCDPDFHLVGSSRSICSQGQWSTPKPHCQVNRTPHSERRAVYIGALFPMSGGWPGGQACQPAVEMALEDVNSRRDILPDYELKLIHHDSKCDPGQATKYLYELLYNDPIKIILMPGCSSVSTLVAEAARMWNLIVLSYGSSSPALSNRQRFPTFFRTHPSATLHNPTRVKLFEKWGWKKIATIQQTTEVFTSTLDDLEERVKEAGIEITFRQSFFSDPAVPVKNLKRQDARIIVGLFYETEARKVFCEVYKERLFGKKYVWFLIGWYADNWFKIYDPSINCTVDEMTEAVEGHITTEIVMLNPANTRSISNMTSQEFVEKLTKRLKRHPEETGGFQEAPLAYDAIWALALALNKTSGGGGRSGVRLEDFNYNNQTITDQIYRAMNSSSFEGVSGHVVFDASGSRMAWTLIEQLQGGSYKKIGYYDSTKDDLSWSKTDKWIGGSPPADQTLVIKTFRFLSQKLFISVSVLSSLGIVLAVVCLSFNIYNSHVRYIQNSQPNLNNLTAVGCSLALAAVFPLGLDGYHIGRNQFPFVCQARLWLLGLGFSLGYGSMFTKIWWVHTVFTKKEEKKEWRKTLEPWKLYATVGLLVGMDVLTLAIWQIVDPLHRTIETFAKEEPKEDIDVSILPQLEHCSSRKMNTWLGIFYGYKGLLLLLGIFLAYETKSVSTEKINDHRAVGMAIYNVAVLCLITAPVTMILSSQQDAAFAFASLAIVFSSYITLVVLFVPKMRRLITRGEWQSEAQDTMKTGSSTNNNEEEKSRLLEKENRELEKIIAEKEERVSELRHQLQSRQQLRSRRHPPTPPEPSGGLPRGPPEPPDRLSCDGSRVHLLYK
# Chain of GABA-B receptor (O75899 whole entry): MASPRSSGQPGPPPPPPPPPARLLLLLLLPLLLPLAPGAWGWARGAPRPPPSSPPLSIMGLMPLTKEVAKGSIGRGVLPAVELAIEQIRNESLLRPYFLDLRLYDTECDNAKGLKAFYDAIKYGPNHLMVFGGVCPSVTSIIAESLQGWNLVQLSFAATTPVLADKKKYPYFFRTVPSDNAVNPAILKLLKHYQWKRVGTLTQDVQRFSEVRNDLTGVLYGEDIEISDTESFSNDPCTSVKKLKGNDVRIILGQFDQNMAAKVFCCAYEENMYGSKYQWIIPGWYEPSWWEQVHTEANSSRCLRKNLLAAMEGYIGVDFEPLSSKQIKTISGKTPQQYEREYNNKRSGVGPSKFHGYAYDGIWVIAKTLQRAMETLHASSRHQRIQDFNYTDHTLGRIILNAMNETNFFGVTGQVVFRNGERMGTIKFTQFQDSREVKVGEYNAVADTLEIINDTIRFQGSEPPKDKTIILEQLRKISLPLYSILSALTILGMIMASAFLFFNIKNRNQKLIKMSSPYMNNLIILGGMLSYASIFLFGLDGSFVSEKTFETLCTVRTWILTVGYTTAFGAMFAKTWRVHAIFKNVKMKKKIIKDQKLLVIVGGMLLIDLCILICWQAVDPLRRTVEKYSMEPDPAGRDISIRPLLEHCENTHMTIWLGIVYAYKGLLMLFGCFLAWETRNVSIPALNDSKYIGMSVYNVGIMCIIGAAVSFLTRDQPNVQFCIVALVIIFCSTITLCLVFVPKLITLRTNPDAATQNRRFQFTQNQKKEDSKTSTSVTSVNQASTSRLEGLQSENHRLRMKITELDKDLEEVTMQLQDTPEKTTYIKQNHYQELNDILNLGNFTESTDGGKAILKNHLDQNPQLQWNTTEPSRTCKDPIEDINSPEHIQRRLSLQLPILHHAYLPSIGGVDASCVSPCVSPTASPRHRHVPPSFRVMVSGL
smiles,measurement,setting,value
COc1ccc(C(O)C(F)(F)C(=O)c2ccc3ccccc3c2)cc1 (racemic),EC50,[1],> 100 µM
CC(=O)c1ccc(C(O)C(F)(F)C(=O)C23CC4CC(CC(C4)C2)C3)cc1 (stereo unspecified),Activity,HEK293,Non-toxic
CC(=O)c1ccc(C(O)C(F)(F)C(=O)C23CC4CC(CC(C4)C2)C3)cc1 (racemic) [listing 1 of 2 here],EC50,[1],> 100 µM
CC(=O)c1ccc(C(O)C(F)(F)C(=O)C23CC4CC(CC(C4)C2)C3)cc1 (racemic) [listing 2 of 2 here],Activity,[2],inactive
same,Activity,[3],inactive
same,Activity,Mus musculus [4],Active
same,Activity,Mus musculus [5],Active
O=C(c1ccc2ccccc2c1)C(F)(F)C(O)C1CCCCC1 (racemic),EC50,[1],> 100 µM
O=C(C12CC3CC(CC(C3)C1)C2)C(F)(F)C(O)/C=C/c1ccccc1 (racemic),EC50,GABA-B receptor,40 µM
same,EC50,[1],> 100 µM
CC(C)(C)c1cc(C(C)(C)C)c2c(c1)C(O)(C(F)(F)F)C(=O)O2 (racemic),EC50,[1],> 100 µM
same,Activity,Mus musculus [6],Active
same,Activity,Mus musculus [7],Active
NCC(CC(=O)O)c1ccc(Cl)cc1 (racemic) [BACLOFEN],Activity,Mus musculus [8],8.1 g
same,EC50,[1],> 100 µM
same,Activity,Mus musculus [9],26.3 g
CC1(C)C2CCC(C(O)C(F)(F)C(=O)c3ccc4c(c3)OCO4)C1C2 (racemic),Activity,HEK293,Toxic
C/C=C/C=C/C(O)C(F)(F)C(=O)/C=C/CCCC (racemic),EC50,GABA-B receptor,> 100 µM
CCC/C=C/C(O)C(F)(F)C(=O)c1ccc2ccccc2c1 (racemic),EC50,[1],> 100 µM
C/C=C/C=C/C(O)C(F)(F)C(=O)c1ccc2ccccc2c1 (racemic),EC50,[1],> 100 µM
CC(=O)c1ccc(C(O)CC(=O)C23CC4CC(CC(C4)C2)C3)cc1 (racemic),EC50,GABA-B receptor,> 100 µM
